Structures are written as SMILES.

Assay [1] has as its system Rattus norvegicus. Put plainly: Anticholinergic activity against carbachol induced gastric emptying(GE) in rat when administered perorally. As to conditions: Stomach, po. The class given is functional. The essentials:
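Ten 1-mm polystyrene beads placed in stomach by tube 30 min later; carbachol 80 mcg/kg sc at 1 h post-dose; killed 15 min after. Beads left in stomach counted. ED50 = dose giving 50% inhibition of emptying vs controls, by least-squares regression; ≥5 rats/group, ≥3 dose groups.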

Assay [2] is described as follows: Ratio between gastric emptying(GE) and acute gastric fistula(AGF). It is filed as functional, Stomach.
Assay [3] concerns the target Muscarinic acetylcholine receptor. The experiment in a line: Displacement of [3H]- quinuclidinyl benzilate from rat brain Muscarinic acetylcholine receptor.
Assay [4] is filed under the species Rattus norvegicus. Put plainly: Relative potency against atropine. It is filed as functional.
The test system of assay [5] is Rattus norvegicus. Put plainly: Antisecretory activity against acute gastric fistula(AGF) in rat when administered perorally. The class given is functional. As to conditions: Stomach, po. An outline of the steps: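 Female Sprague-Dawley rats, 120-160 g, fasted ≥18 h; drug or vehicle (0.5% methocel) po 1 h before surgery. Under ether, fundic fistula tube inserted; first 30-min sample discarded, then two 1-h collections. Volume measured, aliquot titrated to pH 7 with 0.01 N NaOH for total acid output. ED50 = dose for 50% inhibition vs controls, least-squares regression; ≥5 rats/group, ≥3 doses.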

The species entered for assay [6] is Rattus norvegicus. The experiment in a line: animal or person. As to conditions: Stomach, po.
The subject of assay [7] is Rattus norvegicus. The experiment in a line: Anticholinergic activity against carbachol-induced gastric emptying (GE) in rat when administered perorally. To be noted: Stomach, po.

A word on the ED50: it is the dose at which the effect has come halfway, by size or by number of responders. Higher therefore signals weaker potency. On to `C#CC/N=C/N1CCC(C(c2ccccc2)c2ccccc2)CC1.Cl`, for which the ED50 was 8 mg/kg in the assay with Rattus norvegicus [1] and 5.4 mg/kg in the assay with Rattus norvegicus [5]. Besides, in assay [2], the Ratio is 1.48. This compound registered an I50 in assay [3] of 1300 nM. The “Relative Potency” value in the assay filed under Rattus norvegicus [4] stood at 0.19.
Take `Cl.N=CN1CCC(C(c2ccccc2)c2ccccc2)CC1`: the ED50 in the assay with Rattus norvegicus [1] turned out to be 0.86 mg/kg; in the assay on Rattus norvegicus [5], 0.34 mg/kg. In addition, the Ratio in assay [2] worked out at 2.53. The same compound yielded an I50 in assay [3] of 3 nM. Also, in the assay filed under Rattus norvegicus [4], the “Relative Potency” value was 81.7.
In the same order, the values of `C=CC/N=C/N1CCC(C(c2ccccc2)c2ccccc2)CC1` are 13.2 mg/kg, 10.4 mg/kg, 1.27, 490 nM and 0.51.
In the same order, the values of `CCC(=N)N1CCC(C(c2ccccc2)c2ccccc2)CC1` are 20 mg/kg, 54.5 mg/kg, 0.37, 70 nM and 3.61.
Regarding `CCCCCCCCCC/N=C/N1CCC(C(c2ccccc2)c2ccccc2)CC1`, the ED50 was 43.1 mg/kg in the assay on Rattus norvegicus [1] and 7.8 mg/kg in the assay with Rattus norvegicus [5]. The Ratio in assay [2] amounted to 5.52. Besides, in assay [3], the I50 is 3800 nM. Moreover, in the assay listed under Rattus norvegicus [4], the “Relative Potency” value amounted to 0.06.
In the same order, the values of `CCCCCCC/N=C/N1CCC(C(c2ccccc2)c2ccccc2)CC1.O=C(O)/C=C/C(=O)O` are 33.4 mg/kg, 11.5 mg/kg, 2.9, 3300 nM and 0.08.
On the same counts, the results for `CCCCCC/N=C/N1CCC(C(c2ccccc2)c2ccccc2)CC1.O=C(O)/C=C/C(=O)O` are 15 mg/kg, 8.34 mg/kg, 1.8, 1900 nM and 0.13.
In the same order, the values of `CC(C)/N=C/N1CCC(C(c2ccccc2)c2ccccc2)CC1.O=C(O)/C=C/C(=O)O` are 15.1 mg/kg, 8.6 mg/kg, 1.76, 1600 nM and 0.15.
For `CCCC/N=C/N1CCC(C(c2ccccc2)c2ccccc2)CC1.O=C(O)/C=C/C(=O)O`, the median effective dose (ED50) in the assay on Rattus norvegicus [1] was 10.3 mg/kg; in the assay on Rattus norvegicus [5], 7.6 mg/kg. In addition, the Ratio in assay [2] was determined as 1.36. Besides, in assay [3], the I50 is 1600 nM. For the same compound, the “Relative Potency” value in the assay filed under Rattus norvegicus [4] was determined as 0.15.
With `CCCCCCCCC/N=C/N1CCC(C(c2ccccc2)c2ccccc2)CC1.O=C(O)/C=C/C(=O)O`, the median effective dose (ED50) was 40.4 mg/kg in the assay with Rattus norvegicus [1] and 10.8 mg/kg in the assay with Rattus norvegicus [5]. The Ratio in assay [2] is listed as 3.74. In assay [3], this compound showed an I50 of over 10000 nM.
In the case of `CCCCCCCC/N=C/N1CCC(C(c2ccccc2)c2ccccc2)CC1.O=C(O)/C=C/C(=O)O`, the ED50 with Rattus norvegicus [1] is 176 mg/kg; with Rattus norvegicus [5] it was 10.9 mg/kg. Further, the Ratio in assay [2] came out at 16.15. The compound further gave an I50 in assay [3] of 8600 nM. The “Relative Potency” value in the assay listed under Rattus norvegicus [4] was 0.04.
For the compound `CN1[C@@H]2CC[C@H]1C[C@@H](OC(=O)C(CO)c1ccccc1)C2` (stereo partly drawn) [ATROPINE], the 50% effective dose (ED50) amounted to 0.35 mg/kg with Rattus norvegicus [1] and 0.64 mg/kg in the assay with Rattus norvegicus [5].
On to `CN/C(=N\CCSCc1nc[nH]c1C)NC#N` [CIMETIDINE], for which the median effective dose (ED50) was found to be 7.6 mg/kg in the assay listed under Rattus norvegicus [6] and 160 mg/kg with Rattus norvegicus [7].

The values are drawn from ChEMBL document CHEMBL1122459, “4-(Diphenylmethyl)-1-[(imino)methyl]piperidines as gastric antisecretory agents” (J Med Chem, 1983).
